Experimental data collected from several papers.
Each line is one published result; the experiments were not run side by side.
Target: Cholecystokinin receptor type A (CCKAR, Homo sapiens, UniProt P32238)
One construct used (P32238 1-428): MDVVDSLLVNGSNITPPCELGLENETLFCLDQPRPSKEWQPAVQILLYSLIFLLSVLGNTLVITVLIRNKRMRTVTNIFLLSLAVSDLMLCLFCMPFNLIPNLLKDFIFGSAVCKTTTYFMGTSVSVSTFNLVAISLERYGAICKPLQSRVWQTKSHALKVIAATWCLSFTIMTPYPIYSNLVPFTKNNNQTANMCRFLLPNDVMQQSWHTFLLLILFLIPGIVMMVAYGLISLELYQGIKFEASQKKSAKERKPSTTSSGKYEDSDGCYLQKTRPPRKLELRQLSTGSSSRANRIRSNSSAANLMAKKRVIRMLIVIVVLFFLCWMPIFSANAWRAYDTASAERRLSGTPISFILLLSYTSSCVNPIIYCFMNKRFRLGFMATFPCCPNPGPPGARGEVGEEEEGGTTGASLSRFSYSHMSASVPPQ

| SMILES | read-out | technique | tested at | endpoint | value |
| --- | --- | --- | --- | --- | --- |
| CCN(CC)CCCC[C@H](NC(=O)[C@H](CC(C)C)NC(=O)[C@H](C)NC(=O)[C@H](Cc1ccccc1)NC(=O)c1ccc(C(C)(C)C)cc1)C(=O)N[C@@H](CO)C(=O)OC | ligand displacement | radioligand | 10 µM | remaining binding | 67.2% |
| Nc1ncc(-c2nc(N3CCOCC3)nc(N3CCOCC3)n2)c(C(F)F)n1 | cell-free assay |  | 10 µM | remaining signal | 118% |
| Clc1ccc2c(C3CCN(CCc4c[nH]c5ccccc45)CC3)c[nH]c2c1 | ligand displacement | radioligand | 10 µM | inhibition | 25% |
| CN(CCN1CCC(OC(=O)Nc2ccccc2-c2ccccc2)CC1)C(=O)c1ccc(CN2CCC(C(N)=O)CC2)cc1 | ligand displacement | radioligand | 1 µM | inhibition | 2% |
| Cc1ncc(C)n2nc(/C=C/c3nc(N4CCCC4)cc(N4CCOCC4)n3)nc12 | ligand displacement |  | 10 µM | inhibition | -33% |
| c1ccc(C(NCCNC(c2ccccc2)c2ccccc2)c2ccccc2)cc1 | cell-free assay |  | 10 µM | inhibition | 7% |
| COc1ccc(S(=O)(=O)N2CCCCC2)cc1C | ligand displacement | radioligand | 10 µM | inhibition | < 30% |
| C[C@H](C(=O)N[C@H]1COc2ccccc2[C@@H]1S(C)(=O)=O)c1ccc(F)cc1 | cell-free assay |  | 10 µM | inhibition | -11% |
| O=C(Nc1cccnn1)N1CCN([C@@H]2CCOc3cc(C(F)(F)F)ccc32)CC1 | cell-free assay |  | 20 µM | inhibition | 20% |
